Measured values reported in ChEMBL document CHEMBL1126099, “Synthesis and biological characterization of alpha-(4-fluorophenyl)-4-(5-fluoro-2-pyrimidinyl)-1-piperazinebutanol and analogues as potential atypical antipsychotic agents” (J Med Chem, 1992).
pIC50: −log10 of the molar value. Activity calls are given as the source filed them. No cut-off for these calls is given here.

What was measured:
[1] = molecular target: T1, Adrenergic receptor alpha-1 (Rattus norvegicus, UniProt P15823+P23944+P43140); experiment: Inhibition of [3H]WB-4101 binding to rat cortical Alpha-1 adrenergic receptor in vitro; assay type: protein assay
T1 sequence (P15823 whole entry): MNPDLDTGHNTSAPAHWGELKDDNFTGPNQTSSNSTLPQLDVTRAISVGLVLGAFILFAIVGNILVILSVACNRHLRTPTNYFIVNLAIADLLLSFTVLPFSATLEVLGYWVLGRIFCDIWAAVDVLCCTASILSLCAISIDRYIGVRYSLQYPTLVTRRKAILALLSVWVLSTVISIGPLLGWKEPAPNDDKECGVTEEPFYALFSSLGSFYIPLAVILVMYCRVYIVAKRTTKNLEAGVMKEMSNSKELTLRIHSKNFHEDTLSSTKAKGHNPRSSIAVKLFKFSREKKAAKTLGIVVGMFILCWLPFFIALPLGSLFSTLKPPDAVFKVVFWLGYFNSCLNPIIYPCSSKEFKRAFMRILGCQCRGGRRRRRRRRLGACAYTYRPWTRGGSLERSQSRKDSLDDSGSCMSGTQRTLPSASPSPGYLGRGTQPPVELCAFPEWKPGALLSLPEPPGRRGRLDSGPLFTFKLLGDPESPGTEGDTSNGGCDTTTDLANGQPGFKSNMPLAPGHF
T1 sequence (P23944 whole entry): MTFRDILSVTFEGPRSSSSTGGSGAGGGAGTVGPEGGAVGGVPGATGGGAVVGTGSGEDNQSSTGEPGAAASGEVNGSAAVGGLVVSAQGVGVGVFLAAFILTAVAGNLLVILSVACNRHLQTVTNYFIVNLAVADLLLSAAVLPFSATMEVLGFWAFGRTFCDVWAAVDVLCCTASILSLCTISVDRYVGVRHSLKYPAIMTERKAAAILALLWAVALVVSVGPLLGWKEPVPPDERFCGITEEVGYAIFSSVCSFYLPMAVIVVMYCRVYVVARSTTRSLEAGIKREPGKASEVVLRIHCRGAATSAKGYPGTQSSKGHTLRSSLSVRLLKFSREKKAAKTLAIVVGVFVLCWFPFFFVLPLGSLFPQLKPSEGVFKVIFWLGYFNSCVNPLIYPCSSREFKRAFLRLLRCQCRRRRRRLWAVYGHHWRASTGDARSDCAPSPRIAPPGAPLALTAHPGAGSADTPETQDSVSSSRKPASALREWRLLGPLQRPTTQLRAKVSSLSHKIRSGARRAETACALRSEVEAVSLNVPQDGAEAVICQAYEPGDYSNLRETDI
T1 sequence (P43140 whole entry): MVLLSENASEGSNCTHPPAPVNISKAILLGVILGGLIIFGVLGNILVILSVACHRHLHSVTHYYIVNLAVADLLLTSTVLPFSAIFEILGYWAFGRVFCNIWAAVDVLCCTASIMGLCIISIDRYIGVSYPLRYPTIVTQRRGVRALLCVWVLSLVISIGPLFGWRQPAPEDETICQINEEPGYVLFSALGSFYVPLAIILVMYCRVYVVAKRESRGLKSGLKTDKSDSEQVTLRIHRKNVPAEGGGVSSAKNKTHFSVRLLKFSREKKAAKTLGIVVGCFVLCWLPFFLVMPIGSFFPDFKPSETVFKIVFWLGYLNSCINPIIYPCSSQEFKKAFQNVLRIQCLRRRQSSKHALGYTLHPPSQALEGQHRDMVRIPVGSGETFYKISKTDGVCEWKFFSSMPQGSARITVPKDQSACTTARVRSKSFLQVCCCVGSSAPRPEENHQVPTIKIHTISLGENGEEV
Method in brief: (§1)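 Competition binding against tritiated radioligand. Test drug was run at five concentrations in a single experiment, and IC50 (nM) was derived from displacement.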

[2] = molecular target: T2, Sigma non-opioid intracellular receptor 1 (Rattus norvegicus, UniProt Q9R0C9); experiment: Displacement of (+)-[3H]-3-PPP from rat cortical sigma site; method in brief: as §1
[3] = species on record: Rattus norvegicus; experiment: Inhibition of apomorphine-induced stereotypy in rats via peroral route; assay type: functional
[4] = molecular target: D(2) dopamine receptor (Rattus norvegicus, UniProt P61169); experiment: In vitro inhibitory against radioligand [3H]spiperone binding to rat striatal Dopamine receptor D2; method in brief: as §1
[5] = species on record: Rattus norvegicus; experiment: Effective peroral dose for inhibition of conditioned avoidance response in rats; assay type: functional; conditions: po
[6] = tested on: Rattus norvegicus; experiment: Effective in vivo peroral dose against induction of catalepsy in rats; assay type: functional
[7] = molecular target: T1, Adrenergic receptor alpha-1; experiment: Inhibitory concentration against radioligand [3H]-WB- 4101 binding to rat cortical Alpha-1 adrenergic receptor; assay type: protein assay; method in brief: as §1
[8] = species on record: Mus musculus; experiment: Effective dose for inhibition of norepinephrine induced lethality in mouse; assay type: functional
[9] = species on record: Mus musculus; experiment: Effective dose for inhibition of physostigmine induced lethality in mouse; assay type: functional
[10] = tested on: Rattus norvegicus; experiment: Effective dose for reversal of trifluoperazine-induced catalepsy in rats; I=Inactive (ED50 mg/Kg); assay type: functional, organism-based
[11] = species on record: Rattus norvegicus; experiment: Effective dose for inhibition of spontaneous motor activity in rats; assay type: functional
[12] = species on record: Rattus norvegicus; experiment: Effective dose for ethanol potentiation in rats; assay type: functional
[13] = species on record: Rattus norvegicus; experiment: Effective dose for motor incoordination in rats was determined by rotarod method; assay type: functional
[14] = molecular target: T2, Sigma non-opioid intracellular receptor 1; experiment: Compound was tested in vitro for its ability to displace radioligand (+)-[3H]-3-PPP from rat cortical sigma receptor
[15] = Rattus norvegicus, po, read-out: ED50

T2 sequence (Q9R0C9 whole entry): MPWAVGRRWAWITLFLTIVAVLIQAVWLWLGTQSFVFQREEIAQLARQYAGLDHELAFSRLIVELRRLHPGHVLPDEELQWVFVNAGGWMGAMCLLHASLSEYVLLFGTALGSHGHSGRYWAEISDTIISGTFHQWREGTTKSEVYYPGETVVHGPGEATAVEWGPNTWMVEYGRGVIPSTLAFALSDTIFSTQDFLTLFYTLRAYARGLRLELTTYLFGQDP
Chain of D(2) dopamine receptor (P61169 whole entry): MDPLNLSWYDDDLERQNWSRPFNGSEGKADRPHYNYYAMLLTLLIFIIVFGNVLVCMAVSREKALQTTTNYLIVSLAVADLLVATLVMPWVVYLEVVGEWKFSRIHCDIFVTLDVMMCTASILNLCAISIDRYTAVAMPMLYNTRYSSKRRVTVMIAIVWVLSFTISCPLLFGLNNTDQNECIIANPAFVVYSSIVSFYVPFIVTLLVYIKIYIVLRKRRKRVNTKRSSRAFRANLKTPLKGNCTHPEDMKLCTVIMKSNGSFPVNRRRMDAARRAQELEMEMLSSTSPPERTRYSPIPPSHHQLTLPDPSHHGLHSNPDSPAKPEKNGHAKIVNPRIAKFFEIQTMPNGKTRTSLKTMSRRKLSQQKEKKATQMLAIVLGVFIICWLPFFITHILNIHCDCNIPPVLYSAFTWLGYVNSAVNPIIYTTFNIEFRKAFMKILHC

| SMILES | IC50 [1] [nM] | pIC50 [2] | ED50 [3, 15] [mg/kg] | pIC50 [4] | ED50 [5] [mg/kg] | ED50 [6, 15] [mg/kg] | other results |
| --- | --- | --- | --- | --- | --- | --- | --- |
| CSc1nc(N2CCN(CCCC(O)c3ccc(F)cc3)CC2)ncc1F (stereo unspecified) | 305 | 7.59 | > 100 | < 6.00 | > 100 | – | – |
| CCC(O)(CCCN1CCN(c2ncc(F)cn2)CC1)c1ccc(F)cc1 (stereo unspecified) | > 1000 | 6.43 | > 50 | 5.43 | 48.5 | > 100 | – |
| COc1nc(N2CCN(CCCC(O)c3ccc(F)cc3)CC2)ncc1F (stereo unspecified) | 180 | 7.62 | 54 | 5.40 | 40.8 | 79.2 | – |
| OC(CCN1CCN(c2ncc(F)cn2)CC1)c1ccc(F)cc1 (stereo unspecified) | 814 | 6.80 | > 100 | < 6.00 | > 100 | – | – |
| NC(CCCN1CCN(c2ncc(F)cn2)CC1)c1ccc(F)cc1 (stereo unspecified) | 446 | ~6.00 | – | < 6.00 | > 100 | – | – |
| OC(CCCN1CCN(c2ncccn2)CC1)c1ccc(F)cc1 (stereo unspecified) | 162 | 6.89 | 32.3 | 5.86 | 25 | > 100 | – |
| CC(O)(CCCN1CCN(c2ncc(F)cn2)CC1)c1ccc(F)cc1 (stereo unspecified) | – | 6.96 | > 50 | 5.67 | > 25 | > 100 | – |
| O[C@@H](CCCN1CCN(c2ncc(F)cn2)CC1)c1ccc(F)cc1 [BMY-14802] | – | – | – | – | – | – | IC50 [7]: 570 nM; ED50 [3]: 25.4 mg/kg; ED50 [6]: 38.1 mg/kg |
| O=C(CCCN1CCN(c2ncc(Br)cn2)CC1)c1ccc(F)cc1 | 72 | 7.07 | – | 5.66 | > 100 | – | – |
| O=C(CCCN1CCC(O)(c2ccc(Cl)cc2)CC1)c1ccc(F)cc1 [HALOPERIDOL] | – | – | 0.5 | – | 2.8 | 0.58 | ED50 [8]: 26 mg/kg; ED50 [9]: > 80 mg/kg; Activity [10]: inactive; ED50 [11]: 0.73 mg/kg; ED50 [12]: 0.28 mg/kg; ED50 [13]: 5.2 mg/kg |
| Fc1ccc(/C=C(\CCN2CCN(c3ncc(F)cn3)CC2)c2ccc(F)cc2)cc1 | 756 | < 6.00 | – | 5.06 | > 100 | – | – |
| O=C(CCCN1CCN(c2ncc(F)cn2)CC1)c1ccc(F)cc1 | 29 | 6.89 | 58.9 | – | 36.3 | 144 | – |
| OC(CCCN1CCN(c2ncccn2)CC1)(c1ccc(F)cc1)c1ccc(F)cc1 | 400 | < 6.00 | > 50 | 6.70 | 52.9 | – | – |
| CCC(O)(CCCN1CCN(c2ncccn2)CC1)c1ccc(F)cc1 (stereo unspecified) | 230 | – | > 100 | 6.38 | > 100 | – | – |
| N#CC(CCCN1CCN(c2ncc(F)cn2)CC1)c1ccc(F)cc1 (stereo unspecified) | 266 | 6.72 | > 100 | 5.73 | 19.8 | > 100 | – |
| CSc1nc(N2CCN(CCCC(=O)c3ccc(F)cc3)CC2)ncc1F | 95 | 6.92 | > 100 | 6.40 | > 100 | – | – |
| CN1CCN(C2=Nc3cc(Cl)ccc3Nc3ccccc32)CC1 [CLOZAPINE] | – | – | – | – | – | > 200 | ED50 [8]: 3.5 mg/kg; ED50 [9]: 5.4 mg/kg; Activity [10]: inactive; pIC50 [14]: < 6.00; ED50 [13]: 7.9 mg/kg |
| O=C(CCCN1CCN(c2ncccn2)CC1)c1ccc(F)cc1 | 6 | 6.37 | 21.6 | 6.17 | 25.3 | > 100 | – |
| O=C(CCCN1CCN(c2ncc(Cl)cn2)CC1)c1ccc(F)cc1 | 51 | – | – | 6.09 | > 100 | – | – |
| Fc1ccc(/C=C(\CCN2CCN(c3ncccn3)CC2)c2ccc(F)cc2)cc1 | 375 | < 6.00 | – | 5.77 | > 100 | – | – |
| O/N=C(\CCCN1CCN(c2ncc(F)cn2)CC1)c1ccc(F)cc1 | 22 | 7.09 | – | – | > 100 | – | – |
| OC(CCCN1CCN(c2ncc(F)cn2)CC1)(c1ccc(F)cc1)c1ccc(F)cc1 | 1140 | – | – | – | > 100 | – | – |
| CSc1ccc2c(c1)N(CCC1CCCCN1C)c1ccccc1S2 (stereo unspecified) [THIORIDAZINE] | – | 6.12 | 280 | – | – | – | ED50 [8]: 2.2 mg/kg; ED50 [9]: 45 mg/kg; Activity [10]: inactive; ED50 [11]: 33 mg/kg; ED50 [12]: 56 mg/kg; ED50 [13]: 20 mg/kg |
| OC(CCCN1CCN(c2ncc(Cl)cn2)CC1)c1ccc(F)cc1 (stereo unspecified) | 1420 | 7.66 | > 100 | 5.25 | 87.1 | 148 | – |
| Oc1nc(N2CCN(CCCC(O)c3ccc(F)cc3)CC2)ncc1F (stereo unspecified) | > 1000 | < 6.00 | > 100 | < 6.00 | > 100 | – | – |
| OC(CCCN1CCN(c2ncc(Br)cn2)CC1)c1ccc(F)cc1 (stereo unspecified) | 1500 | 7.59 | > 65 | < 6.00 | 50 | 108 | – |
